Test results from ChEMBL document CHEMBL1141106, “Synthesis, binding affinity at glutamic acid receptors, neuroprotective effects, and molecular modeling investigation of novel dihydroisoxazole amino acids” (J Med Chem, 2005).

Columns and labels:
[1] = biological target: Glutamate receptor ionotropic, AMPA (Rattus norvegicus, UniProt P19490+P19491+P19492+P19493); test: In vitro inhibitory concentration against AMPA receptor using [3H]AMPA; type: protein-complex assay
In short: (§1)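 Displacement binding to rat cortical membranes. Radioligands: NMDA site 2 nM [3H]CGP 39653; AMPA site 5 nM [3H]AMPA; KA site 5 nM [3H]KA without CaCl2. Bound radioactivity was counted by scintillation. IC50 came from nonlinear regression with a Hill-coefficient inhibition equation on percent of total specific binding. Mean ± SEM of at least three independent experiments.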

[2] = biological target: Glutamate receptor ionotropic, kainate; test: In vitro inhibitory concentration against KA receptor using [3H]KA; type: protein-complex assay, Rattus norvegicus; in short: as §1
[3] = biological target: Glutamate NMDA receptor; test: In vitro binding affinity for NMDA receptor using [3H]-CGP- 39653; type: protein-complex assay, Rattus norvegicus
In short: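 Displacement binding to rat cortical membranes. Bound radioactivity was counted by scintillation. IC50 came from nonlinear regression with a Hill-coefficient inhibition equation on percent of total specific binding. Mean ± SEM of at least three independent experiments.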

[4] = biological target: T1, Metabotropic glutamate receptor 1 (Rattus norvegicus, UniProt P23385); test: Binding affinity for mGluR1 receptor expressed in CHO cells; type: cell-based
[5] = biological target: T2, Metabotropic glutamate receptor 4 (Rattus norvegicus, UniProt P31423); test: Binding affinity for mGluR4 receptor expressed in CHO cells; type: cell-based
[6] = biological target: T3, Metabotropic glutamate receptor 2 (Rattus norvegicus, UniProt P31421); test: Effective concentration against mGluR2 receptor expressed in CHO cells; type: cell-based
In short: (§2)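 CHO cell lines stably expressing rat mGluR1a, mGluR2 or mGluR4a. Functional second-messenger read-out: intracellular calcium for mGluR1, cyclic AMP levels for mGluR2 and mGluR4. Values are mean ± SEM of at least three independent experiments.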

[7] = biological target: T2, Metabotropic glutamate receptor 4; test: Effective concentration against mGluR4 receptor expressed in CHO cells; type: cell-based; in short: as §2
[8] = biological target: Metabotropic glutamate receptor 4 (Rattus norvegicus) (UniProt P31423); test: Binding affinity for mGluR4 receptor expressed in CHO cells; weak
[9] = biological target: T3, Metabotropic glutamate receptor 2; test: Binding affinity for mGluR2 receptor expressed in CHO cells; type: cell-based
[10] = biological target: T1, Metabotropic glutamate receptor 1; test: Effective concentration against mGluR1 receptor expressed in CHO cells; type: cell-based; in short: as §2
[11] = biological target: T3, Metabotropic glutamate receptor 2; test: Effective concentration against mGluR2 receptor expressed in CHO cells; weak; type: cell-based; in short: as §2
[12] = Inhibition of 10 uM NMDA induced electrophysiological response in rat cortical wedge preparation

T3 sequence (P31421 whole entry): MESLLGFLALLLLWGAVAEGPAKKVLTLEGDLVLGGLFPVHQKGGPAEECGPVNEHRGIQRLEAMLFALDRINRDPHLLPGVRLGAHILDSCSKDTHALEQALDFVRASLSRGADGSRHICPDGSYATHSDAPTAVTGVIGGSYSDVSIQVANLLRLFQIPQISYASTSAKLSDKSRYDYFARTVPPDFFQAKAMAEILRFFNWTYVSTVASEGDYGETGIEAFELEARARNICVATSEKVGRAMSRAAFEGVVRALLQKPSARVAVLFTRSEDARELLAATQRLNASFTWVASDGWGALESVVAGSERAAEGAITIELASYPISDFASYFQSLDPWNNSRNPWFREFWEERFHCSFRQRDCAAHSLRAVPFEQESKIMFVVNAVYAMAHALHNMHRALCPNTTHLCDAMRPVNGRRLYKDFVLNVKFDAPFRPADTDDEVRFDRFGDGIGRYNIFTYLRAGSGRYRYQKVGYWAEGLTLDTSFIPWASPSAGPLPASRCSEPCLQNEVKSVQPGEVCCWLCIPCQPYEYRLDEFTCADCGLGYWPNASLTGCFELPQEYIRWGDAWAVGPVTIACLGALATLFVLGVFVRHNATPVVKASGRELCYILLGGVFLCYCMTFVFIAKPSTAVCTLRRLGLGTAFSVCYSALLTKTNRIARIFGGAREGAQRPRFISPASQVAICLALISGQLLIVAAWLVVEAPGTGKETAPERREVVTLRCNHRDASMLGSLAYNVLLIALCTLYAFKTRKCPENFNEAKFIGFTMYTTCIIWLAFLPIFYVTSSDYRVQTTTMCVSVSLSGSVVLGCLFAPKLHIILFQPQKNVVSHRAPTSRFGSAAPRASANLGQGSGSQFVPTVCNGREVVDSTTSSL
T1 sequence (P23385 whole entry): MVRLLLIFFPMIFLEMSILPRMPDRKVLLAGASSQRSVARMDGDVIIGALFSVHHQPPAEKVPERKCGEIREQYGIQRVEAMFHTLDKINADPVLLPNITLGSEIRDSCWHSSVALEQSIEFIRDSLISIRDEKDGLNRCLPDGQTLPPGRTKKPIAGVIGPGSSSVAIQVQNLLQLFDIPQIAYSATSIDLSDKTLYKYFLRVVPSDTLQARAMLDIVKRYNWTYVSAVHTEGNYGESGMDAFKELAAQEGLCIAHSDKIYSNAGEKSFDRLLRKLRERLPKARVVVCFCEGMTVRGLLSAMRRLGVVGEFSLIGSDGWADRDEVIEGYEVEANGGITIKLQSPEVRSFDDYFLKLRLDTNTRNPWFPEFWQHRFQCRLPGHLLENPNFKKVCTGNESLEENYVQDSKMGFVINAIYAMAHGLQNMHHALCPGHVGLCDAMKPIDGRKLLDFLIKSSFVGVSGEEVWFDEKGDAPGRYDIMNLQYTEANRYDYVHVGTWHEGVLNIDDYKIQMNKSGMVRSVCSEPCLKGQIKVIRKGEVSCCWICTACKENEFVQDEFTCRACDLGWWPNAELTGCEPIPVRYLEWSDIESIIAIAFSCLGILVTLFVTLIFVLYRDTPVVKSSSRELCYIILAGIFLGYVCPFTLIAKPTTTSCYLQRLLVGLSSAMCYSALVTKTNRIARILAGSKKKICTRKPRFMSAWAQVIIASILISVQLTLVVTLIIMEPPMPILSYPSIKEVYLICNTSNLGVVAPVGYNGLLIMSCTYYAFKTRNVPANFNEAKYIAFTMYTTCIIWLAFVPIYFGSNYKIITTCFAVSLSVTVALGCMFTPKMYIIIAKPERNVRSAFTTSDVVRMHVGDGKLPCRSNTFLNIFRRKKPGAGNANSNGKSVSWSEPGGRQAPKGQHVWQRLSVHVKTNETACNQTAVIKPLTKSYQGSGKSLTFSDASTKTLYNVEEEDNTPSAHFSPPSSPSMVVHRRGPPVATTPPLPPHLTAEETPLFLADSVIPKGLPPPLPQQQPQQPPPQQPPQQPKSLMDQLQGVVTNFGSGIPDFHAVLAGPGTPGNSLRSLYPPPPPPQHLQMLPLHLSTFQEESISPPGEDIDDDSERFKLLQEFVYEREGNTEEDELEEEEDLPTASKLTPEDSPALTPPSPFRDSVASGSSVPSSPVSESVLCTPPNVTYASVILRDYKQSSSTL
T2 sequence (P31423 whole entry): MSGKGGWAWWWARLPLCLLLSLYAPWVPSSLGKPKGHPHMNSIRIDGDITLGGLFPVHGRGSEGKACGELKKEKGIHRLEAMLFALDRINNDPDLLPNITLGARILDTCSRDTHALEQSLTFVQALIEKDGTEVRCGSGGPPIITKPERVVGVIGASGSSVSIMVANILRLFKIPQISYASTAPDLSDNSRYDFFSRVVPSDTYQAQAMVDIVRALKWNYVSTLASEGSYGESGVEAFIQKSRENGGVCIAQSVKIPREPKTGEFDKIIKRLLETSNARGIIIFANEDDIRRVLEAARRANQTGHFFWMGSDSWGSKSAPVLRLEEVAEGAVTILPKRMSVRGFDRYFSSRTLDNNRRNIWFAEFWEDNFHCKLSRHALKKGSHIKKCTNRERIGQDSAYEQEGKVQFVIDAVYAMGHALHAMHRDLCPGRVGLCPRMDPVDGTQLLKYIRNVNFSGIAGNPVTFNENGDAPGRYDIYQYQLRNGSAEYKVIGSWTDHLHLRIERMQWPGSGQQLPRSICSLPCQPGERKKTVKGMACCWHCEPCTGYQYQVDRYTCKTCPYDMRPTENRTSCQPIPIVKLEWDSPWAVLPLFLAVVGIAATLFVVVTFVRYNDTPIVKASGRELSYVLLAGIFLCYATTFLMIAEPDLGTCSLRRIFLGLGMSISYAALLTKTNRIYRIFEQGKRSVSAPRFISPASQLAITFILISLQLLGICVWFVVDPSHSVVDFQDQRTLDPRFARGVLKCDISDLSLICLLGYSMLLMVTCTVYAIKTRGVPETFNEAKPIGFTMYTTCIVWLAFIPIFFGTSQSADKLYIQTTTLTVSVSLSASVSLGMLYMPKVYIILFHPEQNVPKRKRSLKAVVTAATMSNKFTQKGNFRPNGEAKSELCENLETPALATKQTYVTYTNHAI
Metabotropic glutamate receptor 4 (Rattus norvegicus), sequence (P31423 whole entry, looked up): as the sequence (P31423 whole entry) above

SMILES | IC50 [1] | IC50 [2] | Ki [3] | Ki [4] | Ki [5] | EC50 [6] | EC50 [7] | further results
N[C@H](C[C@H]1CC(C(=O)O)=NO1)C(=O)O | > 100 µM | > 100 µM | 0.1 µM | – | – | – | – | –
N[C@]1(C(=O)O)C[C@@H]2C(C(=O)O)=NO[C@@H]2C1 | – | – | – | 33 µM | > 1000 µM | 9.1 µM | > 1000 µM | Ki [8]: weak
N[C@@H](C[C@H]1CC(C(=O)O)=NO1)C(=O)O | > 100 µM | > 100 µM | – | – | – | – | – | –
N[C@]1(C(=O)O)C[C@@H]2ON=C(C(=O)O)[C@@H]2C1 | – | – | – | > 1000 µM | – | > 1000 µM | – | Ki [9]: > 1000 µM; EC50 [10]: > 1000 µM
N[C@@H](C[C@@H]1CC(C(=O)O)=NO1)C(=O)O | > 100 µM | > 100 µM | 1.9 µM | – | – | – | – | –
N[C@H](C[C@@H]1CC(C(=O)O)=NO1)C(=O)O | > 100 µM | > 100 µM | 0.51 µM | – | – | – | – | –
N[C@@]1(C(=O)O)C[C@@H]2C(C(=O)O)=NO[C@@H]2C1 | > 100 µM | > 100 µM | 0.233 µM | > 1000 µM | > 1000 µM | > 1000 µM | > 1000 µM | Ki [9]: > 1000 µM; EC50 [10]: > 1000 µM
N[C@@]1(C(=O)O)C[C@@H]2ON=C(C(=O)O)[C@@H]2C1 | – | – | 47 µM | – | – | – | – | EC50 [11]: Not Active
NC1(C(=O)O)CC2ON=C(C(=O)O)C2C1 (racemic; form 1) | > 100 µM | > 100 µM | 0.37 µM | 94 µM | > 1000 µM | – | > 1000 µM | IC50 [12]: 14 µM
NC(CC1CC(C(=O)O)=NO1)C(=O)O (racemic; form 1) | > 100 µM | > 100 µM | 0.21 µM | > 1000 µM | > 1000 µM | > 1000 µM | > 1000 µM | Ki [9]: > 1000 µM; IC50 [12]: 14.2 µM; EC50 [10]: > 1000 µM
NC1(C(=O)O)CC2ON=C(C(=O)O)C2C1 (racemic; form 2) | – | – | > 100 µM | 27 µM | – | 16 µM | – | Ki ([5]; cho): > 1000 µM; EC50 ([7]; cho): > 1000 µM
NC(CC1CC(C(=O)O)=NO1)C(=O)O (racemic; form 2) | – | – | 0.96 µM | – | – | – | – | IC50 [12]: 30.5 µM
